Measurements published in ChEMBL document CHEMBL3407461 (J Med Chem, 2014).
≈ marks a conversion by molar mass, not a printed value. Calls of active or inactive are those of the source.

Experiments:
Liver microsome [1] = experiment: Half life in human liver microsomes at 100 uM by LC-MS/MS analysis; assay type: ADME
Mus musculus [2] = experiment: Antinociceptive activity in chronic constriction injury neutropathic pain CD-1 mouse model assessed as time for peak protection at 3 umol/kg, po; assay type: functional
In short: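 Male CD-1 mice (25−30 g), chronic constriction injury of left sciatic nerve (Bennett model) under isoflurane. Dosed by gavage (3 μmol/kg, 0.2 mL) at peak mechano-allodynia on day 7; vehicle 10% DMSO in 0.5% methylcellulose. Paw withdrawal threshold (g) measured on the ipsilateral hind paw from 30 min to 5 h post dose. Expressed as % reversal, mean ± SEM over n animals.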

CYP2C19 = CYP2C19 (Homo sapiens, UniProt P33261); experiment: Inhibition of CYP2C19 in human microsomes preincubated at 10 uM for 5 mins before substrate addition measured after 10 mins by LC/MS/MS analysis; assay type: ADME
Cytochrome P450 1A2 = target: T1, Cytochrome P450 1A2 (Homo sapiens, UniProt P05177); experiment: Inhibition of CYP1A2 in human microsomes preincubated for 5 mins before substrate addition measured after 10 mins by LC/MS/MS analysis; assay type: ADME
T1 sequence (P05177 whole entry): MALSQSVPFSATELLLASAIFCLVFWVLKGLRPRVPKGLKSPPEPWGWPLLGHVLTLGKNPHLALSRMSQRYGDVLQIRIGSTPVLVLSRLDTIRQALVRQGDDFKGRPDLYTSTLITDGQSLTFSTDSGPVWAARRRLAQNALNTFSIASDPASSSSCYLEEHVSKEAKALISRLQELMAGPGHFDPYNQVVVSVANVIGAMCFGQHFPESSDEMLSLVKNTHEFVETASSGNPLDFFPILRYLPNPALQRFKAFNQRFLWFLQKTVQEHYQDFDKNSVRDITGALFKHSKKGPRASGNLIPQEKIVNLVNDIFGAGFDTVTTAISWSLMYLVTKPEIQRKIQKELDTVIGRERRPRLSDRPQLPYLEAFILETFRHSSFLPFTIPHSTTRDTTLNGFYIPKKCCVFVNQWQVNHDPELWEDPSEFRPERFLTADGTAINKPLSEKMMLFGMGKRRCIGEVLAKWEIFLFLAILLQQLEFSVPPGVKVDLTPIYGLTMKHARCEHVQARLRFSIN

Mus musculus [3] = experiment: Antinociceptive activity in chronic constriction injury neutropathic pain CD-1 mouse model at 3 umol/kg, po after 3 hrs post dose relative to control; assay type: functional
Cytochrome P450 2C19 = Cytochrome P450 2C19 (Homo sapiens, UniProt P33261); experiment: Inhibition of CYP2C19 in human microsomes preincubated for 5 mins before substrate addition measured after 10 mins by LC/MS/MS analysis; assay type: ADME
CYP2C9 = CYP2C9 (Homo sapiens, UniProt P11712); experiment: Inhibition of CYP2C9 in human microsomes preincubated at 10 uM for 5 mins before substrate addition measured after 10 mins by LC/MS/MS analysis; assay type: ADME
Cytochrome P450 3A4 = Cytochrome P450 3A4 (Homo sapiens, UniProt P08684); experiment: Inhibition of CYP3A4 in human microsomes preincubated for 5 mins before substrate addition measured after 10 mins by LC/MS/MS analysis; assay type: ADME
[4] = Aqueous solubility of the compound at pH 7.4 by pION Method; assay type: physicochemical; conditions: buffer
Plasma [5] = experiment: Fraction unbound in mouse plasma at 10 uM after 5 hrs by LC-MS/MS analysis; assay type: ADME, cell-free
Liver microsome [6] = experiment: Half life in rat liver microsomes at 100 uM by LC-MS/MS analysis; assay type: ADME
Plasma [7] = experiment: Fraction unbound in human plasma at 10 uM after 5 hrs by LC-MS/MS analysis; assay type: ADME, cell-free
[8] = Half life of the compound in simulated gastric fluid at pH 1.6; assay type: ADME; conditions: simulated gi fluid
[9] = target: Adenosine receptor A2a (Mus musculus) (UniProt Q60613); experiment: Displacement of [3H]CGS21680 from mouse A2A adenosine receptor expressed in HEK293 cells at 10 uM after 60 mins by liquid scintillation counting; assay type: cell-based
[10] = target: T2, Adenosine receptor A1 (Homo sapiens) (UniProt P30542); experiment: Displacement of [3H]R-PIA from human recombinant A1 adenosine receptor expressed in CHO cells at 10 uM after 60 mins by liquid scintillation counting; assay type: cell-based
T2 sequence (whole entry): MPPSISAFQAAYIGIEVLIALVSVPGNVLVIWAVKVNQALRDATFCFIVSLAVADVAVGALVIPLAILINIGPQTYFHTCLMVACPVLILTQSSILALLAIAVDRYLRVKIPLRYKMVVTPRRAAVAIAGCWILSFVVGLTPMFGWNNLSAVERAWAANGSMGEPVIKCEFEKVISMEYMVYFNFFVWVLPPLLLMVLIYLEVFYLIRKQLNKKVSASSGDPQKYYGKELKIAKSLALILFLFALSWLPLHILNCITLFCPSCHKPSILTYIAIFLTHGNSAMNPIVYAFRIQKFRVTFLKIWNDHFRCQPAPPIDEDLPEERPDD

[11] = target: Adenosine receptor A2a (Homo sapiens) (UniProt P29274); experiment: Displacement of [3H]CGS21680 from human recombinant A2A adenosine receptor expressed in HEK293 cells at 10 uM after 60 mins by liquid scintillation counting; assay type: cell-based
Mus musculus [12] = experiment: Antinociceptive activity in chronic constriction injury neutropathic pain CD-1 mouse model assessed as maximum protection on ipsilateral hind paw at 3 umol/kg, po after 30 mins to 5 hrs post dose relative to control; assay type: functional; conditions: CD-1, po
CYP1A2 = CYP1A2 (Homo sapiens, UniProt P05177); experiment: Inhibition of CYP1A2 in human microsomes preincubated at 10 uM for 5 mins before substrate addition measured after 10 mins by LC/MS/MS analysis; assay type: ADME
Plasma [13] = experiment: Fraction unbound in rat plasma at 10 uM after 5 hrs by LC-MS/MS analysis; assay type: ADME, cell-free
Cytochrome P450 2D6 = Cytochrome P450 2D6 (Homo sapiens, UniProt P10635); experiment: Inhibition of CYP2D6 in human microsomes preincubated for 5 mins before substrate addition measured after 10 mins by LC/MS/MS analysis; assay type: ADME
CYP3A4 = CYP3A4 (Homo sapiens, UniProt P08684); experiment: Inhibition of CYP3A4 in human microsomes preincubated at 10 uM for 5 mins before substrate addition measured after 10 mins by LC/MS/MS analysis; assay type: ADME
Liver microsome [14] = experiment: Intrinsic clearance in human liver microsomes assessed per mg protein at 100 uM by LC-MS/MS analysis; assay type: ADME
CYP2D6 = CYP2D6 (Homo sapiens, UniProt P10635); experiment: Inhibition of CYP2D6 in human microsomes preincubated at 10 uM for 5 mins before substrate addition measured after 10 mins by LC/MS/MS analysis; assay type: ADME
Liver = experiment: Half life in mouse liver microsomes at 100 uM by LC-MS/MS analysis; assay type: ADME
Cytochrome P450 2C9 = Cytochrome P450 2C9 (Homo sapiens, UniProt P11712); experiment: Inhibition of CYP2C9 in human microsomes preincubated for 5 mins before substrate addition measured after 10 mins by LC/MS/MS analysis; assay type: ADME
[15] = Half life of the compound in simulated intestinal fluid at pH 6.5; assay type: ADME; conditions: simulated gi fluid
[16] = Permeability across apical to basolateral side of human Caco2 cells expressing P-gp; assay type: ADME, cell-based; conditions: caco-2
[17] = target: T3, Adenosine receptor A3 (Mus musculus) (UniProt Q61618); experiment: Agonist activity at mouse A3 adenosine receptor expressed in HEK293 cells assessed as inhibition of forskolin-stimulated cAMP production after 15 mins relative to control; assay type: functional, cell-based
T3 sequence (whole entry): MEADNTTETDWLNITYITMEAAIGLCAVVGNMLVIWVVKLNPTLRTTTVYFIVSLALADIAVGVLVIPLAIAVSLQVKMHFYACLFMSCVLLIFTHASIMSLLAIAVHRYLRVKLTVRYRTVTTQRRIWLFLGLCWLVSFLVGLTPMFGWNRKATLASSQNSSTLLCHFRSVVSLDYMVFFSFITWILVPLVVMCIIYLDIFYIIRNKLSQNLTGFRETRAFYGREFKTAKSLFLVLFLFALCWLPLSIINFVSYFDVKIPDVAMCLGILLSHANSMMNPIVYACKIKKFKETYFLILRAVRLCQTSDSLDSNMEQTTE
In short: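 2 × 10^5 cells/tube, coincubated with forskolin 10 μM plus ligand for 15 min at 37 °C with shaking. Stopped with HCl. cAMP in supernatant measured by competitive binding.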

[18] = target: T4, Adenosine receptor A1 (Mus musculus) (UniProt Q60612); experiment: Displacement of [125I]I-AB-MECA from mouse A1 adenosine receptor expressed in HEK293 cells at 10 uM after 60 mins by liquid scintillation counting
T4 sequence (whole entry): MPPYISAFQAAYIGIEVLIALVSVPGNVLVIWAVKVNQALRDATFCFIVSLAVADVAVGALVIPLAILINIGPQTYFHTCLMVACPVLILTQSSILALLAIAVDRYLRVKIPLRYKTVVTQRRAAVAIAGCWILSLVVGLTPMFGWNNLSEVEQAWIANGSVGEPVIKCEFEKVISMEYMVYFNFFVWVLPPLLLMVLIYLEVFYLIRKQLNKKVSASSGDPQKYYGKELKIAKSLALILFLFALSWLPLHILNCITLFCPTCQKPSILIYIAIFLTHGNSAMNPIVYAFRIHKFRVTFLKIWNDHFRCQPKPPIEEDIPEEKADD

[19] = target: Voltage-gated inwardly rectifying potassium channel KCNH2 (Homo sapiens, UniProt Q12809); experiment: Inhibition of human ERG by PDSP screening
[20] = target: Sigma non-opioid intracellular receptor 1 (Homo sapiens) (UniProt Q99720); experiment: Binding affinity to sigma1 receptor (unknown origin) by PDSP screening
[21] = target: Translocator protein (Homo sapiens) (UniProt P30536); experiment: Binding affinity to TSPO (unknown origin) by PDSP screening
Homo sapiens = species on record: Homo sapiens; experiment: Binding affinity to sigma2 receptor (unknown origin) by PDSP screening
hERG (KCNH2) = hERG (KCNH2) (Homo sapiens, UniProt Q12809); experiment: Inhibition of human ERG at 10 uM by PDSP screening
Chain of hERG (KCNH2) (Q12809 whole entry): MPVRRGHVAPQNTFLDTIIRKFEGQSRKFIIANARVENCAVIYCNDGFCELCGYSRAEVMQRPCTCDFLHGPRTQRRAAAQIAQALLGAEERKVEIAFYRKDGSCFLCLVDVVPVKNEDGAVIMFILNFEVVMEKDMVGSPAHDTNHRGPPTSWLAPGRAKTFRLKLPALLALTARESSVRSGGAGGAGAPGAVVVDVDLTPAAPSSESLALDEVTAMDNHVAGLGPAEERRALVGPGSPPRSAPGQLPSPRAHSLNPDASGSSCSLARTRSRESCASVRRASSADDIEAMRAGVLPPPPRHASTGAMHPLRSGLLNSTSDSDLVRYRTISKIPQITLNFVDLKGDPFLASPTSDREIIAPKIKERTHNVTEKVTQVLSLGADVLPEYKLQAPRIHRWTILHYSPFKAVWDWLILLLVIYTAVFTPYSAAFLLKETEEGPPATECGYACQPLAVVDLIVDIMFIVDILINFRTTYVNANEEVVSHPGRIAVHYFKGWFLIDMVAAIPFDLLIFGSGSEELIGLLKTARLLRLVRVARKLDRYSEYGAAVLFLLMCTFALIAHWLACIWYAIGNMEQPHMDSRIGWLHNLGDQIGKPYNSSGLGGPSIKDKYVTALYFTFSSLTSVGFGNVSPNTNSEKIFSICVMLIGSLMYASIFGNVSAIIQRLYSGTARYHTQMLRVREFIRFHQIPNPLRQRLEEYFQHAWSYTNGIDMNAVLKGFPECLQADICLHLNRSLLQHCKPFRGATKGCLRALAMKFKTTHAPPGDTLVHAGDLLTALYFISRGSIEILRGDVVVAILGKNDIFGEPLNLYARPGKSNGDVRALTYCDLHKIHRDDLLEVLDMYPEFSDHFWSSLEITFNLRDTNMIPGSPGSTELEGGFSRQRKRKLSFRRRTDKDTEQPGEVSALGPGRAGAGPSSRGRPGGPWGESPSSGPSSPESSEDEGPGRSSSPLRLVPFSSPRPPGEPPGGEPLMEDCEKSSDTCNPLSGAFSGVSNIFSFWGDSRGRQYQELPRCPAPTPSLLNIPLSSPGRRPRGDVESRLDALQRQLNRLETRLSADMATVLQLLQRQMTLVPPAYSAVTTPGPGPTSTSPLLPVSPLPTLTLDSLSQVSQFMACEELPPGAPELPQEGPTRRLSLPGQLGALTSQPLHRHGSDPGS

Chain of Adenosine receptor A2a (Mus musculus) (Q60613 whole entry): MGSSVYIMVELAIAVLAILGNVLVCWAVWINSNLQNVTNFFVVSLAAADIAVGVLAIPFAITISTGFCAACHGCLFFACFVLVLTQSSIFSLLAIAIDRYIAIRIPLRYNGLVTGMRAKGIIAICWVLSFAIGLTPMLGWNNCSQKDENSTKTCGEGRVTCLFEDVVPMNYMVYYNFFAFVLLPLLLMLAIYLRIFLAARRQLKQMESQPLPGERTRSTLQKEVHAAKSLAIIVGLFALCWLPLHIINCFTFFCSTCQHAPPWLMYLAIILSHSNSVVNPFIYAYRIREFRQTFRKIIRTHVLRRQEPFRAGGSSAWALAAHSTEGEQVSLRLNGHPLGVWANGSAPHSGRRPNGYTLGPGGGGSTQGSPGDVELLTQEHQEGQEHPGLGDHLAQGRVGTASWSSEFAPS
Chain of Adenosine receptor A2a (Homo sapiens) (P29274 whole entry): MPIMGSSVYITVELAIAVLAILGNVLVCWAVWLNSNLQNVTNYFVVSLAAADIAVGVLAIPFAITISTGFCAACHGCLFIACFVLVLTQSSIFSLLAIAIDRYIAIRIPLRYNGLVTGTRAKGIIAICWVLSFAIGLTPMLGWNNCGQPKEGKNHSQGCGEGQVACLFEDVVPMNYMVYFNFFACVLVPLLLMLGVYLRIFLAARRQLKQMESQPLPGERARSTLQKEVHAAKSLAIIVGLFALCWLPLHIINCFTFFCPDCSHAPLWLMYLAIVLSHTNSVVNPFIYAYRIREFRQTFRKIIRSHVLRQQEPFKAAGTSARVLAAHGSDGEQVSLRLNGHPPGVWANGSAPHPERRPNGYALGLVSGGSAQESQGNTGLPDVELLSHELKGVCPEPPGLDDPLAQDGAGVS
Chain of Cytochrome P450 2C19 (P33261 whole entry): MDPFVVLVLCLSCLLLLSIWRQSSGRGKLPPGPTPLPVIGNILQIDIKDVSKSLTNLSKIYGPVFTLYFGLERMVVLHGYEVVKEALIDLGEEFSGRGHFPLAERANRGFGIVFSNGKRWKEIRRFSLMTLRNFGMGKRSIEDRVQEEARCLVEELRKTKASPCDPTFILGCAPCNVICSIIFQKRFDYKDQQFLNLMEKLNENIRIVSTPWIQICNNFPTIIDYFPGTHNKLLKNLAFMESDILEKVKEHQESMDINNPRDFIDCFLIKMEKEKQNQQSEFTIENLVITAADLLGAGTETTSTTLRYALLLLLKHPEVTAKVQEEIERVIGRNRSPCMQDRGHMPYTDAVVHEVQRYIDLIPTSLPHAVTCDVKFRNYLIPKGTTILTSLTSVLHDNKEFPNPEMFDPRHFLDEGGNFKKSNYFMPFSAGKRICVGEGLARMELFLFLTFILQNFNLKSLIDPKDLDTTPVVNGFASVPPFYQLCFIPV
Chain of Cytochrome P450 3A4 (P08684 whole entry): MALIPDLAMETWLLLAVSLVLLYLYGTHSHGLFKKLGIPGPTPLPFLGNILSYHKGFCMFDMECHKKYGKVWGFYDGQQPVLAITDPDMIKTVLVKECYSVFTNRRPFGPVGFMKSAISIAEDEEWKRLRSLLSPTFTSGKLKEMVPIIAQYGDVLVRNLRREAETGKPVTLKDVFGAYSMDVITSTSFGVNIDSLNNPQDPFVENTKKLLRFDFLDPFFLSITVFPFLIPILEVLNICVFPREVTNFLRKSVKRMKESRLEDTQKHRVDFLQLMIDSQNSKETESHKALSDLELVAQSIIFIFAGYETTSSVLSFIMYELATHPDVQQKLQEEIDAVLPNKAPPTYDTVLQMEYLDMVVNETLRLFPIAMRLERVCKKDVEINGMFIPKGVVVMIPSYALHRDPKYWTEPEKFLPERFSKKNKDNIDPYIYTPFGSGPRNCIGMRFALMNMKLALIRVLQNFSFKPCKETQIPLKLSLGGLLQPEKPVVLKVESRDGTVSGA
Chain of Cytochrome P450 2D6 (P10635 whole entry): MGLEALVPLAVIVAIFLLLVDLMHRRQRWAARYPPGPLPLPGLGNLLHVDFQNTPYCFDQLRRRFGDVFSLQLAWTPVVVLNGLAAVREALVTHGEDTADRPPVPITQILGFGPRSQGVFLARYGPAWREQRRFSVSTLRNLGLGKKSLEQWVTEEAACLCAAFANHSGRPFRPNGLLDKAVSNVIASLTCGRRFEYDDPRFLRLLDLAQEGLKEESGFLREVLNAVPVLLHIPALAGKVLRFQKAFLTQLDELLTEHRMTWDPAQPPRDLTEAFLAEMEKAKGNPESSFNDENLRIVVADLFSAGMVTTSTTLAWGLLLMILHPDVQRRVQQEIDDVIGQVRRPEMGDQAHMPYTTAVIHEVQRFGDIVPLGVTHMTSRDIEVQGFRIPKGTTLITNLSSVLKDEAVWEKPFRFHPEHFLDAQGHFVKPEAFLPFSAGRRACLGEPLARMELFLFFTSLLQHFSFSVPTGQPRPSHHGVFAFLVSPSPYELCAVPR
Chain of Cytochrome P450 2C9 (P11712 whole entry): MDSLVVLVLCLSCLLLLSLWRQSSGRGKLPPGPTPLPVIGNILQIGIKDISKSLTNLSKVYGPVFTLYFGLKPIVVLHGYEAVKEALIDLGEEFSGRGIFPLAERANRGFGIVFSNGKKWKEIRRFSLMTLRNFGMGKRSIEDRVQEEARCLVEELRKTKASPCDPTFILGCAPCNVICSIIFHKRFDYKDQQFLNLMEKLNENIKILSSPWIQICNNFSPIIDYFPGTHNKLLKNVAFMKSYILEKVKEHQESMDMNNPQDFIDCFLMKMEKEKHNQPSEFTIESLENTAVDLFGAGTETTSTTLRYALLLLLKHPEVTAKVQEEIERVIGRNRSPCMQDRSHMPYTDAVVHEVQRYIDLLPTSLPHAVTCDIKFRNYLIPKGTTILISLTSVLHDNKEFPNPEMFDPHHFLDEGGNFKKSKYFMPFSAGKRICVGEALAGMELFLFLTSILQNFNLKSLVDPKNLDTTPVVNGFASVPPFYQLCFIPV
Chain of CYP2C19 (P33261 whole entry): as the sequence (P33261 whole entry) above
Chain of Sigma non-opioid intracellular receptor 1 (Homo sapiens) (Q99720 whole entry): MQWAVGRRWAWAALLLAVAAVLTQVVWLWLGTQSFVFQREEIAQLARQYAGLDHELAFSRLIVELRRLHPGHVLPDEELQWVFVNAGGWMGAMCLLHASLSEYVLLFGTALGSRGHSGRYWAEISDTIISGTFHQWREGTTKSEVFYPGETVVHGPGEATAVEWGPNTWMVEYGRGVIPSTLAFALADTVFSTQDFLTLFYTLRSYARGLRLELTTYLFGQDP
Chain of CYP3A4 (P08684 whole entry): as the sequence (P08684 whole entry) above
Chain of CYP2D6 (P10635 whole entry): as the sequence (P10635 whole entry) above
Chain of Translocator protein (Homo sapiens) (P30536 whole entry): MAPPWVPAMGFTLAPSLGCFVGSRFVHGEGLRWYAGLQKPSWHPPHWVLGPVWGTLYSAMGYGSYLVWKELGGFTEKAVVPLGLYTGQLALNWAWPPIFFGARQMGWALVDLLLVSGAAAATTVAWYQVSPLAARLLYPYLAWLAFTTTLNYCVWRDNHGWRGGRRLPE

IC50 (Cytochrome P450 1A2)	IC50 (Cytochrome P450 2C19)	IC50 (Cytochrome P450 3A4)	inhibition [9]	inhibition [10]	inhibition [11]	IC50 (Cytochrome P450 2D6)	CLH (Liver microsome [14])	IC50 (Cytochrome P450 2C9)	inhibition [18]	Structure (SMILES)	Time (Mus musculus [2])	Activity (Mus musculus [3])	Emax at 3 µmol/kg (Mus musculus [12])	further results
> 7 µM	> 7 µM	> 7 µM	10%	18%	19%	7.4 µM	3.38 µL/min	> 7 µM	–	CNC(=O)[C@@]12C[C@@H]1[C@@H](n1cnc3c(NC)nc(C#Cc4ccc(Br)s4)nc31)[C@H](O)[C@@H]2O	1 h	48.7%	100%	t1/2 (Liver microsome [1]): 3.42 h; inhibition at 10 min, 10 µM (CYP2C19): 34%; inhibition at 10 min, 10 µM (CYP2C9): 24.2%; solubility [4]: 15.6 µg/mL (≈ 31 µM); Fu (Plasma [5]): 2.75%; t1/2 (Liver microsome [6]): 1.52 h; Fu (Plasma [7]): 2.67%; t1/2 [8]: > 8 h; inhibition at 10 min, 10 µM (CYP1A2): 15%; Fu (Plasma [13]): 4.04%; inhibition at 10 min, 10 µM (CYP3A4): 3.1%; inhibition at 10 min, 10 µM (CYP2D6): 57.5%; t1/2 (Liver): 1.6 h; t1/2 [15]: > 8 h
> 10 µM	> 10 µM	> 10 µM	7%	6%	24%	> 10 µM	3.69 µL/min	> 10 µM	38%	CNC(=O)[C@@]12C[C@@H]1[C@@H](n1cnc3c(NC)nc(C#Cc4ccc(Cl)s4)nc31)[C@H](O)[C@@H]2O	0.5 h	82.8%	93.3%	permeability [16]: permeable; Imax [17]: 35%; IC50 [19]: 12.9 µM; Activity [20]: Active; Activity [21]: Active; Activity (Homo sapiens): Active
–	–	–	16%	35%	12%	–	–	–	72%	CNC(=O)[C@@]12C[C@@H]1[C@@H](n1cnc3c(NC)nc(C#Cc4cnn(C)c4)nc31)[C@H](O)[C@@H]2O	1 h	–	87.3%	inhibition at 10 µM (hERG (KCNH2)): 28%
